Source: PubChem BioAssay
An excerpt weighted towards active compounds, which were near 2.6% of everything screened.
MT stabilize HCS: microtubule stabilization, imaging screen | HeLa tubulin immunostaining HCS, 24 h; share of cells brighter than vehicle mean+2SD | % tubulin-high responders, % at 10 µM | 0.83% of 200,000 active | AID 2205;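 active means plate Z-score above 3 for both tubulin-high and condensed-nucleus cell shares, with cell loss under 80%, at 10 µM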;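 further: anti alpha tubulin signal scored within the nucleus-defined area of each cell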
NPY Y1 blocker: antagonists of human neuropeptide Y receptor Y1; HEK293-CNG Y1 cells, membrane potential fluorescence; NPY at EC95, then isoproterenol; AID 1040; inhibition, % at 3.6 µM; 1% of 200,000 active;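 active means inhibition above the campaign mean inhibition of all tested compounds plus 3 SD, cut at about 20% in these data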;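 further: 0% = DMSO wells given NPY plus isoproterenol and 100% = isoproterenol alone without NPY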
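Assay system: HEK293 cells with Y1 receptor plus CNG channel | Probe or stimulus: NPY (25 nM), isoproterenol (1 µM), Ro 20-1724 (25 µM) | Timing: Compound incubation 1 h at room temperature, readout 45 min post-stimulation | Measured by: Membrane-potential fluorescent dye readout | Benchmarks: High control isoproterenol alone, low control NPY with isoproterenol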
bCat nuc transl: beta-catenin nuclear translocation modulation | nuclear translocation activity, % at 5 µM | HeLa beta-catenin nuclear translocation, immunofluorescence imaging | 0.3% of 190,000 active;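 active means nuclear translocation activity above 50% at 5 µM, with a well cell count of 50 or more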;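 further: per-cell ratio of nuclear to cytoplasmic median beta-catenin stain intensity; plate controls were DMSO negative control for no effect and GSK-3 inhibitor IX positive control for full effect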
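Signal – beta-catenin immunofluorescence imaging with DAPI · Test system – human HeLa cell line · Dosing – 5 µM primary single dose, 0.1% DMSO, 0.02–20 µM confirmation series · Measure – % activation, nuclear-to-cytoplasmic median beta-catenin signal ratio per cell · Incubation – 24 h compound exposure at 37°C, 5% CO2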
NPY1 pot ag: potentiators or agonists of human neuropeptide Y receptor Y1. activation, % at 3.6 µM. P25929. 0.37% of 220,000 active. NPY-Y1 expressing cells, potentiator/agonist activation; in the data active means activation above about 33%, passing the limit was not always enough;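 further: cells stimulated with NPY at EC10 then isoproterenol at EC100; 0% = low agonist plus stimulus and 100% = saturating agonist plus stimulus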
NPY Y2 blocker: antagonists of human neuropeptide Y receptor Y2. P49146. NPY-Y2 expressing cells, antagonist mode. inhibition, % at 2.7 µM. 0.99% of 140,000 active; in the data active means inhibition above about 17%;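 further: 0% = vehicle with agonist challenge and 100% = reference antagonist with challenge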
Target sequence (P49146 whole entry, looked up): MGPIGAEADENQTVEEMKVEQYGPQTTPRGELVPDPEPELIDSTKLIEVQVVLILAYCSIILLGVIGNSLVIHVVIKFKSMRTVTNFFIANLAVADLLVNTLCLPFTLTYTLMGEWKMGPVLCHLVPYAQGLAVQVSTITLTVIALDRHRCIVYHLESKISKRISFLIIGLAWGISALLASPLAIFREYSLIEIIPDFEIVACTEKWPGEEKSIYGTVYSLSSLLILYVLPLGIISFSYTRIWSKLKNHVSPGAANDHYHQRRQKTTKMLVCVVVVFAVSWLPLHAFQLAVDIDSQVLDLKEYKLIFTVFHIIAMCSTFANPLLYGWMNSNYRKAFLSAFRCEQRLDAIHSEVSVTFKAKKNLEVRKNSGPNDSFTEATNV
NPY2 pot ag: potentiators or agonists of human neuropeptide Y receptor Y2; P49146; cells expressing NPY-Y2, potentiator/agonist read-out; activation, % at 3.6 µM; 0.45% of 220,000 active; AID 1359; in the data active means activation above about 27%;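 further: cells stimulated with NPY near EC25 plus isoproterenol at EC100; 0% = vehicle plus submaximal agonist and 100% = vehicle plus saturating agonist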
An asterisk follows results filed as active; · = not tested or not shown.

SMILES | MT stabilize HCS | NPY Y1 blocker | bCat nuc transl | NPY1 pot ag | NPY Y2 blocker | NPY2 pot ag
Cc1c(NC(=S)NNC(=O)CCC(=O)O)c(=O)n(-c2ccccc2)n1C | · | · | -1 | 12 | · | -9
O=C(Nc1cccc([N+](=O)[O-])c1)c1ccc(N2CCCC2=O)cc1 | 3 | -3 | -4 | 6 | · | -1
CCOC(=O)Cc1c(C)nc2c(-c3ccccc3)c[nH]n2c1=O | 19* | -5 | -1 | -1 | 1 | -5
C=CCN(CC=C)CCCOc1ccc(Br)cc1Cl | 3 | 7 | 3 | 3 | · | -6
O=C(O)CCc1ccc(-c2ccc(F)cc2)n1Cc1ccco1 | 1 | -10 | 2 | 80* | 0 | 71*
O=C(N/N=C/c1ccc2c(c1)OCO2)c1cc(-c2ccncc2)nc2ccccc12 | 21* | 3 | 24 | 5 | 3 | 1
Nc1ccc(Br)c2c1C(=O)c1ccccc1C2=O | 2 | -8 | -1 | 34 | -5 | 32
O=C(Nc1ccc(Cl)cc1)N1CCC(CO)(Cc2ccccc2)CC1 | 1 | -3 | 0 | 20 | · | -1
CC(C(=O)N1c2ccc(F)cc2CCC1C)N1C(=O)c2ccccc2C1=O (centres undefined) | 3 | 3 | -1 | 0 | 1 | 1
Cc1ccc2nc(-c3ccccn3)c(Nc3ccccc3C)n2c1 | 6 | 7 | -3 | 46* | · | 36*
N#Cc1ccc(C(=O)CSc2n[nH]c(=O)n2-c2cccnc2)cc1 | · | · | -4 | 15 | · | 9
O=C(N/N=C/c1ccc(F)cc1)c1cc(-c2ccco2)nc2ccccc12 | 34 | 1 | 53* | -9 | 14 | -16
c1ccc(-c2noc(CN3CCN(c4cnccn4)CC3)n2)cc1 | 3 | -4 | 3 | -10 | · | 1
CN(C)c1ccc(-c2nn3c(-c4ccccc4Cl)nnc3s2)cc1 | 29* | 8 | 78* | -29 | 11 | -5
CC1(C)C(N(O)C(=O)Nc2ccc(Cl)cc2)N(c2ccc(Cl)cc2)C(=O)N1CC(=O)NN (centres undefined) | 1 | -8 | · | 41* | 0 | 43*
O=C1C2C3c4ccccc4C(c4ccccc43)C2c2nc3ccccc3n21 (centres undefined) | 4 | 24* | -1 | -18 | 11 | -11
COc1cccc(-c2nn(C)c3sc(C(=O)N4CCN(c5ccccn5)CC4)cc23)c1 | 13* | 5 | 0 | -1 | 7 | -1
Cc1ccc(-c2ccc(/C=N/c3ncn[nH]3)o2)cc1Cl | 4 | 7 | · | -12 | 2 | 0
O=C(Nc1ccc(OC(F)(F)F)cc1)Nc1cccc([N+](=O)[O-])c1 | 7 | -9 | 47 | 4 | 0 | 12
Cc1ccc(NC(=O)CCC(=O)OCC(=O)c2ccc(Oc3ccc([N+](=O)[O-])cc3)cc2)cc1C | 1 | -4 | 1 | -10 | -2 | 16
O=C(c1cccc(C(F)(F)F)c1)C1CCCN(Cc2cccc(OCCO)c2)C1 (centres undefined) | 3 | 4 | 0 | -7 | · | -13
COc1ccc(-c2cc(-c3cccs3)c(C#N)c(SCC(=O)NCc3ccco3)n2)cc1 | 20* | 3 | 94* | 9 | 7 | -4
Cc1ccc(C(=O)Nc2nc(C)c(C(=O)Nc3ccc4c(c3)CCC4)s2)cc1 | 3 | 5 | 183* | -21 | 5 | -5
CCCOc1ccccc1Cn1c(=O)oc2ccc(C)cc21 | 2 | 20* | · | -42 | 21* | -29
Cc1ccc(C(=O)COC(=O)c2cccc(NC(=O)c3ccc([N+](=O)[O-])cc3[N+](=O)[O-])c2)cc1 | 34* | -6 | · | 25 | -4 | 4
SMILES | MT stabilize HCS | NPY Y1 blocker | bCat nuc transl | NPY1 pot ag | NPY Y2 blocker | NPY2 pot ag
COc1ccc(C2=Nn3c(nnc3-c3ccccc3)SC2)cc1OC | 3 | 5 | · | 4 | 1 | -15
COc1ccccc1OCC(=O)N/N=C1/C=C(C)CC1 | 3 | -1 | -2 | 3 | · | 9
COc1cccc(OC)c1NC(=O)CN1CCC(NC(=O)c2cccc(F)c2)CC1 | 4 | 3 | 0 | -7 | 6 | -5
Cc1cccc(NC(=S)NC(=O)/C=C/c2ccco2)c1 | 22* | 7 | 52* | -15 | · | -36
Cc1ccc(C=Nc2ccccc2C(N)=O)cc1 | 31* | 4 | · | -8 | 6 | -13
COc1ccc(/C=N/NC(=O)c2cccnc2)cc1CN1CCc2cc(OC)c(OC)cc2C1C (centres undefined) | 3 | -2 | 1 | -8 | · | 1
CCN(C(=O)COC(=O)c1ccc2c(=O)n3c(nc2c1)CCC3)C1CCS(=O)(=O)C1 (centres undefined) | 2 | 0 | 1 | 13 | · | 14
Cc1ccc(NC(=O)c2ccc(OC(=O)COc3cccc(Cl)c3)cc2)cc1 | 1 | 8 | -3 | 0 | 4 | -11
CCc1nn(-c2cc(Cl)ccc2OC)c2c1C(=O)CCC2 | 27* | -2 | 11 | -11 | -1 | 8
O=C(C[n+]1cc(-c2ccccc2)n2c1CCC2)OCc1ccccc1 | 7 | 4 | 1 | 2 | 6 | 1
OCc1cc(C(O)CNCCCCCCOCCCCc2ccccc2)ccc1O (centres undefined) | · | -11 | -1 | 78* | · | 86*
O=C1/C(=C\c2ccccc2)CCc2c1[nH]c1ccccc21 | 21* | 7 | 0 | -16 | 7 | 3
Cc1ccc(SCc2cn3cc(Cl)ccc3n2)cc1 | · | · | 0 | 6 | · | -30
CCN1C/C(=C\c2cccc([N+](=O)[O-])c2)C(=O)/C(=C/c2cccc([N+](=O)[O-])c2)C1 | 28* | -3 | 0 | 0 | 1 | 4
C=CCn1c(CCCNC(=O)CCC)nc2ccccc21 | 2 | -2 | -2 | -9 | 3 | 7
CCOC(=O)C1=NN(c2ccc(OC)cc2)C2C(=O)N(c3ccccc3OC)C(=O)C12 (centres undefined) | · | · | 0 | 25 | · | 7
CC1(C)CC(=O)C(C=Nc2ccc(NC3=C(C#N)C(=O)CC(C)(C)C3)cc2)=C(O)C1 | 4 | -5 | -4 | -15 | · | -1
COC(=O)CSc1nnc(-c2ccc(S(=O)(=O)N3CCCCC3)cc2)o1 | 1 | -20 | -4 | 63* | 0 | 42*
O=C(NC(C(=O)N/N=C/c1ccccn1)c1n[nH]c(=O)c2ccccc12)c1ccccc1 (centres undefined) | · | · | 1 | 16 | · | -11
N#Cc1nc(COc2ccccc2)oc1N1CCN(Cc2ccccc2)CC1 | 3 | 21* | -1 | -24 | 28* | -15
Cc1ccc(S(=O)(=O)N(C)CC(=O)Nc2nc3ccccc3s2)cc1 | 3 | -3 | 0 | -26 | 3 | 12
COc1ccc(S(=O)(=O)N(C)CC(=O)N2CCN(c3ccc(F)cc3)CC2)cc1OC | 2 | 5 | -3 | -29 | 3 | -6
Cc1ncsc1C(=O)N1CCCC(CNS(=O)(=O)c2cccs2)C1 (centres undefined) | 2 | -1 | 0 | 9 | · | 7
